Drawing on ChEMBL document CHEMBL1129567, “Structure-based design of novel, urea-containing FKBP12 inhibitors” (J Med Chem, 1996), this text covers Ki for 17 compounds.

Each structure is given as a SMILES string.

Chain of Peptidyl-prolyl cis-trans isomerase FKBP1A (P62942 whole entry): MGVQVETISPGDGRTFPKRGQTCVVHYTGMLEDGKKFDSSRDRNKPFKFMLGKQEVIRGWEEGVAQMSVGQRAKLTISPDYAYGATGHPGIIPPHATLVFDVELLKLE

For this test, the target named is Peptidyl-prolyl cis-trans isomerase FKBP1A (Homo sapiens, UniProt P62942). In words: Apparent inhibition constant of Wild-type human recombinant FK506 binding protein 12. The note with it: read-out: Ki app. An outline of the steps:
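Wild-type human recombinant FKBP12 (E. coli-expressed, purified), 90 nM, chymotrypsin-coupled continuous spectrophotometric cis-trans isomerase assay with 100 µM cis succinyl-Ala-Leu-Pro-Phe-p-nitroanilide (stock in trifluoroethanol/240 mM LiCl) at 10 or 15 °C. Buffer: 50 mM HEPES pH 8.0, 100 mM NaCl, 100 µM 2-mercaptoethanol, 1% DMSO, 6 mg/mL chymotrypsin. Read for 5 min. Fit to competitive tight-binding equation corrected for uncatalyzed isomerization.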
As for `C=C(C)CNC(=O)N1CCCC[C@H]1C(=O)OCc1ccccc1`, the Ki was 7.2 µM.

For the compound `CC1(CNC(=O)N2CCCC[C@H]2C(=O)OCc2cccc(Oc3ccccc3)c2)CCCCC1`, the Ki was 0.2 µM.

On to `CC(C)(C)CNC(=O)N1CCCC[C@H]1C(=O)OCCCCc1ccccc1`, for which the Ki stood at 0.15 µM.

Turning to `CC(C)(C)CNC(=O)N1CCCC[C@H]1C(=O)OCc1cccc(Oc2ccccc2)c1`, the Ki came to 0.22 µM.

In the case of `CC(C)(CO)CNC(=O)N1CCCC[C@H]1C(=O)OCc1ccccc1`, the Ki came out at 8.4 µM.

On to `CC1(CNC(=O)N2CCCC[C@H]2C(=O)OCc2ccccc2)CCCCC1`, for which the Ki worked out at 0.55 µM.

For `CC1(CNC(=O)N2CCCC[C@H]2C(=O)OCCCCc2ccccc2)CCCCC1`, the Ki came to 0.12 µM.

On to `COC(=O)[C@@H]1CCC[C@H]2CCN(Cc3ccccc3)C(=O)N21`, for which the Ki is 67 µM.

On to `O=C(OCc1ccccc1)[C@@H]1CCC[C@H]2CCN(Cc3ccccc3)C(=O)N21`, for which the Ki worked out at 14 µM.

As to `CCCN1CC[C@@H]2CCC[C@@H](C(=O)OC)N2C1=O`, the Ki turned out to be 83 µM.

`O=C(OCc1ccccc1)[C@@H]1CCCCN1C(=O)NCc1ccccc1`: the Ki turned out to be 6.5 µM.

For the compound `COc1cc(CCCOC(=O)[C@@H]2CCCCN2C(=O)NCC(C)(C)C)cc(OC)c1OC`, the Ki was found to be 0.39 µM.

Take `CC1(CNC(=O)N2CCCC[C@H]2C(=O)OCc2ccccc2)CCCC1`: the Ki worked out at 0.57 µM.

Take `COc1cccc(CCCOC(=O)[C@@H]2CCCCN2C(=O)NCC(C)(C)C)c1`: the Ki is 0.37 µM.

Regarding `CC(C)(C)CNC(=O)N1CCCC[C@H]1C(=O)O[C@H](CCc1ccccc1)c1ccccc1`, the Ki came to 0.35 µM.

Take `CCCN1CC[C@@H]2CCC[C@@H](C(=O)OCc3ccccc3)N2C1=O`: the Ki came out at 24 µM.

Regarding `CC(C)(C)CNC(=O)N1CCCC[C@H]1C(=O)OCc1ccccc1`, the Ki was 0.79 µM.
